Measured values as given in ChEMBL document CHEMBL5653631, “A Potent and Selective ULK1 Inhibitor Suppresses Autophagy and Sensitizes Cancer Cells to Nutrient Stress” (iScience, 2018).

Experiments:
[1] = biological target: Focal adhesion kinase 1 (Homo sapiens) (UniProt Q05397); assay: Inhibition of human recombinant FAK at 40 nM related to control ULK1
[2] = biological target: Cyclin-dependent kinase 6 (Homo sapiens) (UniProt Q00534); assay: Inhibition of human recombinant CDK6 at 40 nM in presence of ATP by radiometric assay relative to control
[3] = biological target: Homeodomain-interacting protein kinase 1 (Homo sapiens) (UniProt Q86Z02); assay: Inhibition of human recombinant HIPK1 at 40 nM related to control ULK1
[4] = biological target: Mitogen-activated protein kinase 14 (Homo sapiens) (UniProt Q16539); assay: Inhibition of human recombinant p38alpha at 40 nM related to control ULK1
[5] = biological target: Activin receptor type-1-like (Homo sapiens) (UniProt P37023); assay: Inhibition of human recombinant ALK1 at 500 nM related to control ULK1
Method in brief: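 Panel of 327 recombinant human kinases, each assayed in vitro by radiometric activity assay in duplicate at a single inhibitor concentration per compound, chosen with reference to its ULK1 inhibition. Activity remaining was expressed as percent of vehicle control, and percent inhibition was calculated as 100 minus percent activity remaining.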

[6] = biological target: Cyclin-dependent kinase 2 (Homo sapiens) (UniProt P24941); assay: Inhibition of human recombinant CDK2 at 500 nM related to control ULK1
[7] = biological target: Eukaryotic translation initiation factor 2-alpha kinase 1 (Homo sapiens) (UniProt Q9BQI3); assay: Inhibition of human recombinant HRI at 500 nM in presence of ATP by radiometric assay relative to control
[8] = biological target: Cyclin-dependent kinase-like 3 (Homo sapiens) (UniProt Q8IVW4); assay: Inhibition of human recombinant CDKL3 at 500 nM related to control ULK1
[9] = biological target: MAP kinase-activated protein kinase 3 (Homo sapiens) (UniProt Q16644); assay: Inhibition of human recombinant MAPKAPK3 at 500 nM related to control ULK1
[10] = biological target: G protein-coupled receptor kinase 6 (Homo sapiens) (UniProt P43250); assay: Inhibition of human recombinant GPRK6 at 500 nM related to control ULK1
[11] = biological target: Ribosomal protein S6 kinase alpha-5 (Homo sapiens) (UniProt O75582); assay: Inhibition of human recombinant MSK1 at 500 nM related to control ULK1
[12] = biological target: T1, Tyrosine-protein kinase TXK (Homo sapiens) (UniProt P42681); assay: Inhibition of human recombinant TXK at 500 nM in presence of ATP by radiometric assay relative to control
T1 sequence (whole entry): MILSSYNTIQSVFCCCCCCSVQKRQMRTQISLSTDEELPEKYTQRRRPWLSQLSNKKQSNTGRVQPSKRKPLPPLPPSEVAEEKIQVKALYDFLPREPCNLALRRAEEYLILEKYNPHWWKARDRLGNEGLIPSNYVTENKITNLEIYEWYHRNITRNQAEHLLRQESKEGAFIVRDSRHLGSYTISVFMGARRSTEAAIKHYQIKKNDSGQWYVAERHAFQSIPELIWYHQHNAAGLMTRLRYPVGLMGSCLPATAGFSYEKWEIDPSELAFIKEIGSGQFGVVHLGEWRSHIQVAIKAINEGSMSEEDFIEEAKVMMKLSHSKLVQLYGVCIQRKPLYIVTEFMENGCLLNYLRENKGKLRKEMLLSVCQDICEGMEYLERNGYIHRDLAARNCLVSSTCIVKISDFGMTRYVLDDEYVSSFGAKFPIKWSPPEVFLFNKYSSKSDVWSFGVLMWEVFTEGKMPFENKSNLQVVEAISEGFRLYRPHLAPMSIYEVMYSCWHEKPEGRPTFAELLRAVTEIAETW

[13] = biological target: T2, Myosin-IIIb (Homo sapiens) (UniProt Q8WXR4); assay: Inhibition of human recombinant MYO3B at 15 nM related to control ULK1
T2 sequence (whole entry): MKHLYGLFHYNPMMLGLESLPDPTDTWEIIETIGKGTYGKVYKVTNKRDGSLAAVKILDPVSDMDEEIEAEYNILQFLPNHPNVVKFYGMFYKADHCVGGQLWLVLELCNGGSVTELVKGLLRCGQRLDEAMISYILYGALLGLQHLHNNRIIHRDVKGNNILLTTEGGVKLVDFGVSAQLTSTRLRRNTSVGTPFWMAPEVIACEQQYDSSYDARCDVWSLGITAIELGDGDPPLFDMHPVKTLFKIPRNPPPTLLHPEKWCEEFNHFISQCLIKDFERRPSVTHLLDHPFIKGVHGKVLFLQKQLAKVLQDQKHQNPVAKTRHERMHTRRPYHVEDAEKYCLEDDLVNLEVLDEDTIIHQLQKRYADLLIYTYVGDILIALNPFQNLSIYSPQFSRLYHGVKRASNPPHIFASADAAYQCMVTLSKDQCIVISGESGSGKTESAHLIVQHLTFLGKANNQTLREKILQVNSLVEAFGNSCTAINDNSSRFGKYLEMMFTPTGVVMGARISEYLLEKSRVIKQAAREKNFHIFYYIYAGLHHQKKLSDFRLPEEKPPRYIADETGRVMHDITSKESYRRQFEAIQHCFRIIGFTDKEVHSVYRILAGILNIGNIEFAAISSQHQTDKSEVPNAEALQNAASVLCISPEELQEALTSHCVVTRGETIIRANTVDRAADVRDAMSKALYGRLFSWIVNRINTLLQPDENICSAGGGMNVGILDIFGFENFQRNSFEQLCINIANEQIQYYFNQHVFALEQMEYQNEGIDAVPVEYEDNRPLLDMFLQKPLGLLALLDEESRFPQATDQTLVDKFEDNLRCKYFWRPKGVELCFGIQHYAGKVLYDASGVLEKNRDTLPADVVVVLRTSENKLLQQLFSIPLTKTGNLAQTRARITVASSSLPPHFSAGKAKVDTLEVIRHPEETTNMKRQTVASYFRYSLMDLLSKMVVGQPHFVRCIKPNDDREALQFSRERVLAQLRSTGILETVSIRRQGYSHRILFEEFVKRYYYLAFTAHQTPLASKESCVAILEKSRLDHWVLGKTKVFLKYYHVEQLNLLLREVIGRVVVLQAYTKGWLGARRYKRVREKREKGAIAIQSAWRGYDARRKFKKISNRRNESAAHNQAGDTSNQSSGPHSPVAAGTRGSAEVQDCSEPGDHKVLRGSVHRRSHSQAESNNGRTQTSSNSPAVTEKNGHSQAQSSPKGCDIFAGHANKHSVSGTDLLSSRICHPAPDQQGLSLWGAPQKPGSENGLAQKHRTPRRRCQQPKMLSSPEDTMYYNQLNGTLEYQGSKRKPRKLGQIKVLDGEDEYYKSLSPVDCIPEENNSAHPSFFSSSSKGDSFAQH

[14] = biological target: Glycogen synthase kinase-3 beta (Homo sapiens) (UniProt P49841); assay: Inhibition of human recombinant GSK3B at 15 nM related to control ULK1
Glycogen synthase kinase-3 beta (Homo sapiens), sequence (P49841 whole entry, looked up): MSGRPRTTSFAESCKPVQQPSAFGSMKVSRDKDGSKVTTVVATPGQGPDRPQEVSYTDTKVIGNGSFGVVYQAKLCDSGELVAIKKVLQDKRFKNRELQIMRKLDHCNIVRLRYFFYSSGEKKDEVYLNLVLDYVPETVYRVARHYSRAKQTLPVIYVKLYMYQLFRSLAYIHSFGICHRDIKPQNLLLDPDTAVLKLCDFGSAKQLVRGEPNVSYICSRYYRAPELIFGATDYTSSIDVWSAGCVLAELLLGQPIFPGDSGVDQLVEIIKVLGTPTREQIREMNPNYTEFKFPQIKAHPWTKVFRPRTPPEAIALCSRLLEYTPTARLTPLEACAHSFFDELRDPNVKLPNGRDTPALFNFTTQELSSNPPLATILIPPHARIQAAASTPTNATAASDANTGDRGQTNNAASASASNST

Focal adhesion kinase 1 (Homo sapiens), sequence (Q05397 2-1052 limits assumed): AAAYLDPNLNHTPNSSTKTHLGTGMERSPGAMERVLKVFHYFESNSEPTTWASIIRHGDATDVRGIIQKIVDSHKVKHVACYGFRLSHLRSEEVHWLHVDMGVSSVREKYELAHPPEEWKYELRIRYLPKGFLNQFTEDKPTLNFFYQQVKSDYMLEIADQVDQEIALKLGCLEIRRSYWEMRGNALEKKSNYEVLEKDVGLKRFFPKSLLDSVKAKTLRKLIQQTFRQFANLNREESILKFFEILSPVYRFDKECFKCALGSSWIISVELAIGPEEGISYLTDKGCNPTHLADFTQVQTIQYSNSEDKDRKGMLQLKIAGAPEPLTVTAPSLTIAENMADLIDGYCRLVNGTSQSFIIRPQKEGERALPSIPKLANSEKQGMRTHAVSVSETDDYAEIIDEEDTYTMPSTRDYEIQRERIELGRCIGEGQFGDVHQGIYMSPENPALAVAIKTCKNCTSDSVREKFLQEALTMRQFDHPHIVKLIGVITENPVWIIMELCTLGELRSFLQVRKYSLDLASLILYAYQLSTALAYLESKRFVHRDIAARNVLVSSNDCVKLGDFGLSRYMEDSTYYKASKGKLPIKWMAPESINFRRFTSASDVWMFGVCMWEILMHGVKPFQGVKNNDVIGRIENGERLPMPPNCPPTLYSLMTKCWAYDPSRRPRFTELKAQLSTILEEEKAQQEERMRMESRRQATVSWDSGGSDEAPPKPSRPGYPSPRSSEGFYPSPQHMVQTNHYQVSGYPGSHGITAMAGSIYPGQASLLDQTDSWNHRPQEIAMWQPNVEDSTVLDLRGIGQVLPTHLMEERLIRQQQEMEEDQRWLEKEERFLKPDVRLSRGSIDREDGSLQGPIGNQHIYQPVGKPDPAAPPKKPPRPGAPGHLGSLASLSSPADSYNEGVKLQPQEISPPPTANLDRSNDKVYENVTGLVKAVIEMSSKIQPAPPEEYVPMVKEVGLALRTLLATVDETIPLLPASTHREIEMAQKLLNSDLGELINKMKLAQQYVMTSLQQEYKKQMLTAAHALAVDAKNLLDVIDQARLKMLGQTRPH
Activin receptor type-1-like (Homo sapiens), sequence (P37023 whole entry): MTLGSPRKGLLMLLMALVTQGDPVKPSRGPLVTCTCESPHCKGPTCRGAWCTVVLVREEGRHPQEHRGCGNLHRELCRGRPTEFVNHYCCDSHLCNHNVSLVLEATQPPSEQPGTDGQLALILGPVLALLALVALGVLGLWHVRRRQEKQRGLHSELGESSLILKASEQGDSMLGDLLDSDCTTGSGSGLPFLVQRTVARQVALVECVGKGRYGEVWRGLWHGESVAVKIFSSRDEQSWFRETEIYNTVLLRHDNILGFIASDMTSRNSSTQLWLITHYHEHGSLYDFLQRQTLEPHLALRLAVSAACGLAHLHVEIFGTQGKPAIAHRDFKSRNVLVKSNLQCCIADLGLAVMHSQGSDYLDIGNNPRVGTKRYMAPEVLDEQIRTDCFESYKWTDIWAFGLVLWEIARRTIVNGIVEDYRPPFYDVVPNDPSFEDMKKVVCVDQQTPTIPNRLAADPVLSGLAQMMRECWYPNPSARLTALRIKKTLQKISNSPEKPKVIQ
Mitogen-activated protein kinase 14 (Homo sapiens), sequence (Q16539 whole entry): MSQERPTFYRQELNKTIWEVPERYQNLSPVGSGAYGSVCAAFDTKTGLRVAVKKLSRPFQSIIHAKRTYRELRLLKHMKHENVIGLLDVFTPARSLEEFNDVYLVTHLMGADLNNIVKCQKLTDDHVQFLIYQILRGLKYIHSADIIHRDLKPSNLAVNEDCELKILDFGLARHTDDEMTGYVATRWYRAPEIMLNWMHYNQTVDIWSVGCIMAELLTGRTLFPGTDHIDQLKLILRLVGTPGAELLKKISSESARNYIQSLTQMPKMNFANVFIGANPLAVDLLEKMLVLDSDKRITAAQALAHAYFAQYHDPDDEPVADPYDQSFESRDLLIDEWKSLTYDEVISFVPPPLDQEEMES
Cyclin-dependent kinase-like 3 (Homo sapiens), sequence (Q8IVW4 whole entry, looked up): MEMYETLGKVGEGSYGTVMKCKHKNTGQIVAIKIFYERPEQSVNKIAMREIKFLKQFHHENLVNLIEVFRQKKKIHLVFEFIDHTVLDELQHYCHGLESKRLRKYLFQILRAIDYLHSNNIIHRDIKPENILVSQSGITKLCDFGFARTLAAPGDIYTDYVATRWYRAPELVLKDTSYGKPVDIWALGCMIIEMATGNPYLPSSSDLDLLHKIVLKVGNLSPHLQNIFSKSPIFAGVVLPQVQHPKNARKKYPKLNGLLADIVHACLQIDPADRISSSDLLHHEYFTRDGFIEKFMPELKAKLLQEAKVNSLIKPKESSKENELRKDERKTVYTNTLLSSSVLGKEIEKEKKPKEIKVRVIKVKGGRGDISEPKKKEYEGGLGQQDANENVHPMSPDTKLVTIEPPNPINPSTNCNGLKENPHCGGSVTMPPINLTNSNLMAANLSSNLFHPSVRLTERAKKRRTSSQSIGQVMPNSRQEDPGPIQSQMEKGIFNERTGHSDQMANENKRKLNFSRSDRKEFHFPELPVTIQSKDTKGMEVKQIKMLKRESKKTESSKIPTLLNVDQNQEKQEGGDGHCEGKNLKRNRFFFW
Homeodomain-interacting protein kinase 1 (Homo sapiens), sequence (Q86Z02 whole entry, looked up): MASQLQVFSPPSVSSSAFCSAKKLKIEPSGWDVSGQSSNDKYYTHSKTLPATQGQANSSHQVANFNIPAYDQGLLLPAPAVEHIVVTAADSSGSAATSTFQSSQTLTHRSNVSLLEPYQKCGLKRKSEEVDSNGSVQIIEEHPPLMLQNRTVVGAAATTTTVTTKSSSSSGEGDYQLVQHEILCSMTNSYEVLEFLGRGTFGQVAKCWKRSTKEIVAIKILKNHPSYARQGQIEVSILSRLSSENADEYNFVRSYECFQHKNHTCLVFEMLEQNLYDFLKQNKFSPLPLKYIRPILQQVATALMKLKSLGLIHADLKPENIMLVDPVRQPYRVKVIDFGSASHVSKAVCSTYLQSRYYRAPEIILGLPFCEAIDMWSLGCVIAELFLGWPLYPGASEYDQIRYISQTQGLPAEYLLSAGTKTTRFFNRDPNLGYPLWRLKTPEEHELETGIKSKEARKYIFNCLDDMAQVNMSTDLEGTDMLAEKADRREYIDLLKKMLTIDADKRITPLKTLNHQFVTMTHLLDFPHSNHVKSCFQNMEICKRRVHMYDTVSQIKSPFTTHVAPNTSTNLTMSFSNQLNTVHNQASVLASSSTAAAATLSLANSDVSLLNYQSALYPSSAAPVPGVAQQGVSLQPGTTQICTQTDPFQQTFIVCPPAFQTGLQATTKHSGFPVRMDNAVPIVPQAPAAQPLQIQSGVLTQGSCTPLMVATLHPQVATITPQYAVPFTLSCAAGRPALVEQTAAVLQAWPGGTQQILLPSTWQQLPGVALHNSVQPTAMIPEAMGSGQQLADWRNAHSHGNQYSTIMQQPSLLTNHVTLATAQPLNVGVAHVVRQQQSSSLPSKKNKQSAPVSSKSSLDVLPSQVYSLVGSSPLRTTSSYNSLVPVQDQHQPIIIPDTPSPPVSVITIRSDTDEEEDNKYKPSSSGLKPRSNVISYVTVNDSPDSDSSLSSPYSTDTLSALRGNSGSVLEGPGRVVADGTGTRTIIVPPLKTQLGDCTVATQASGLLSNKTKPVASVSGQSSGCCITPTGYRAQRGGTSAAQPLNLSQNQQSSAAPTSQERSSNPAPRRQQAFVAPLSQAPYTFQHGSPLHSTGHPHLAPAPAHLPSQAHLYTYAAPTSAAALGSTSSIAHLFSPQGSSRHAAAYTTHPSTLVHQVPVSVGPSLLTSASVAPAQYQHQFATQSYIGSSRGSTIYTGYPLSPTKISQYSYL
G protein-coupled receptor kinase 6 (Homo sapiens), sequence (P43250 whole entry, looked up): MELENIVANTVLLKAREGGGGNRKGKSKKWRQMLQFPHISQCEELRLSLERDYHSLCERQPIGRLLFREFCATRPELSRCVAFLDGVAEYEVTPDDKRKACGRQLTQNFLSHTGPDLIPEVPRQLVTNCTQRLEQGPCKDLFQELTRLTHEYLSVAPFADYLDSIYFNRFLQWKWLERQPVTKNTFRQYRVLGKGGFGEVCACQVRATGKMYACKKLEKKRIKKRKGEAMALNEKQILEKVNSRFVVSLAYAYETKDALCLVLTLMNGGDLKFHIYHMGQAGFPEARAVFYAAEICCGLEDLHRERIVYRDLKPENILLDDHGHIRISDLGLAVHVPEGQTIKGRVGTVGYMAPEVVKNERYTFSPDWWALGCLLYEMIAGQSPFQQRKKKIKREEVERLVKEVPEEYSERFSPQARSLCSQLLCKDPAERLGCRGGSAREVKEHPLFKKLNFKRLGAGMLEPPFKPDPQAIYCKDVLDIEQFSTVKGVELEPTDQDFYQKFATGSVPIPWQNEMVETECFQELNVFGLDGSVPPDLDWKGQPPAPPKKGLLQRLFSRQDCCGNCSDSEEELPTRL
Cyclin-dependent kinase 6 (Homo sapiens), sequence (Q00534 whole entry): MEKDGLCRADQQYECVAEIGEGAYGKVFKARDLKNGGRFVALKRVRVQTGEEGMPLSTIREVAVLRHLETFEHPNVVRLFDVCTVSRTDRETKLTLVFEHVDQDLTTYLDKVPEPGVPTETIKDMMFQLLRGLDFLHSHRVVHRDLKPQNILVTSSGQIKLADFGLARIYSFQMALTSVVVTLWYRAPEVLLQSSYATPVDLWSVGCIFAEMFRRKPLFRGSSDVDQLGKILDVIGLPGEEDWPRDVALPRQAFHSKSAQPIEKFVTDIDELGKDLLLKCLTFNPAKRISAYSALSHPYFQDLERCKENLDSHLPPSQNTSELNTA

SMILES: O=C(N[C@@H](C1CC1)C(F)(F)F)c1cc(-c2cnn3cc(-c4ccc(F)cc4)cnc23)cs1
- fold change (FC) [1]: 0
- inhibition [2]: 3%
- fold change (FC) [3]: 0
- fold change (FC) [4]: 0.01

SMILES: CNC(=O)c1ccccc1Oc1nc(Nc2cc(OC)c(OC)c(OC)c2)ncc1Br
- fold change (FC) [5]: 0
- fold change (FC) [6]: 0.05
- inhibition [7]: 0%
- fold change (FC) [8]: 0
- fold change (FC) [9]: 0
- fold change (FC) [10]: 0.16
- fold change (FC) [11]: 0.15
- inhibition [12]: 17%

SMILES: CC(C)[C@H](NC(=O)c1cc(-c2cnn3cc(-c4ccc(OCCN5CCCCC5)cc4)cnc23)cs1)C(F)(F)F
- fold change (FC) [13]: 0.07
- fold change (FC) [14]: 0.13
